Tests used:
NCI-H522 = assay: Cytotoxicity against human NCI-H522 cells; assay type: cell-based
In short: (§1)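 Tested in the NCI in vitro disease-oriented human tumour cell line screen, with screening performed by NCI. Growth was read by SRB signal over the drug incubation period at five concentrations: 100, 10, 1.0, 0.1 and 0.01 μM. GI50 is the concentration that reduces growth of treated cells to half that of control cells.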

LOX IMVI = assay: Cytotoxicity against human LOXIMVI cells; assay type: cell-based
U-251 [1] = assay: Cytotoxicity against human U251 cells; assay type: cell-based
In short: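 Screened by NCI in its in vitro disease-oriented human tumour cell line panel. Compounds tested at five concentrations (100, 10, 1.0, 0.1 and 0.01 μM). Growth read by sulforhodamine B (SRB) signal. GI50 is the concentration reducing growth of treated cells to half that of control cells during the drug incubation.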

SN12C = assay: Antiproliferative activity against human SN12C cells by SRB assay; assay type: functional
In short: (§2)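 Tested in the NCI in vitro human tumor cell line screen, run by the National Cancer Institute. Each compound was given at five concentrations (100, 10, 1.0, 0.1 and 0.01 μM). GI50 is the drug concentration that reduces growth of treated cells to half that of control cells during drug incubation, judged from the SRB signal.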

MDA-MB-435 [2] = assay: Antiproliferative activity against human MDA-MB-435 cells by SRB assay; assay type: functional; in short: as §2
U-251 [3] = assay: Antiproliferative activity against human U251 cells by SRB assay; assay type: functional
In short: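 Cell growth was tested in the NIH in vitro disease-oriented human tumor cell line screen, which NCI ran for these compounds. Compounds were tested at five concentrations (100, 10, 1.0, 0.1 and 0.01 μM), and growth was read by SRB signal. GI50 is the drug concentration that reduces growth of treated cells to half that of control cells during drug incubation.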

NCI-H23 [4] = assay: Cytotoxicity against human NCI-H23 cells; assay type: cell-based
OVCAR-5 = assay: Antiproliferative activity against human OVCAR5 cells by SRB assay; assay type: functional; in short: as §2
MOLT-4 = assay: Antiproliferative activity against human MOLT4 cells by SRB assay; assay type: functional; in short: as §2
OVCAR-8 = assay: Antiproliferative activity against human OVCAR8 cells by SRB assay; assay type: functional; in short: as §2
DU-145 = assay: Antiproliferative activity against human DU145 cells by SRB assay; assay type: functional; in short: as §2
A498 = assay: Cytotoxicity against human A498 cells; assay type: cell-based
SK-MEL-28 = assay: Antiproliferative activity against human SK-MEL-28 cells by SRB assay; assay type: functional; in short: as §2
MDA-MB-435 [5] = assay: Cytotoxicity against human MDA-MB-435 cells; assay type: cell-based
SK-MEL-2 = assay: Cytotoxicity against human SK-MEL-2 cells; assay type: cell-based; in short: as §1
HT-29 = assay: Cytotoxicity against human HT-29 cells; assay type: cell-based; in short: as §1
786-0 = assay: Antiproliferative activity against human 786-0 cells by SRB assay; assay type: functional; in short: as §2
HOP-62 [6] = assay: Cytotoxicity against human HOP62 cells; assay type: cell-based; in short: as §1
BT-549 = assay: Cytotoxicity against human BT549 cells; assay type: cell-based
HOP-92 = assay: Antiproliferative activity against human HOP92 cells by SRB assay; assay type: functional; in short: as §2
NCI-H23 [7] = assay: Antiproliferative activity against human NCI-H23 cells by SRB assay; assay type: functional; in short: as §2
HCT-116 = assay: Antiproliferative activity against human HCT116 cells by SRB assay; assay type: functional; in short: as §2
SF-295 = assay: Antiproliferative activity against human SF295 cells by SRB assay; assay type: functional; in short: as §2
K562 [8] = assay: Antiproliferative activity against human K562 cells by SRB assay; assay type: functional; in short: as §2
MCF7 = assay: Cytotoxicity against human MCF7 cells; assay type: cell-based
Histone deacetylase = assay: Inhibition of HDAC in human HeLa cells using Ac-Arg-Gly-Lys(Ac)-AMC as fluorescent substrate after 20 mins by fluorescence assay; assay type: cell-based
RXF 393 = assay: Antiproliferative activity against human RXF393 cells by SRB assay; assay type: functional; in short: as §2
K562 [9] = assay: Cytotoxicity against human K562 cells; assay type: cell-based
SF-268 = assay: Cytotoxicity against human SF268 cells; assay type: cell-based; in short: as §1
A549 = assay: Antiproliferative activity against human A549 cells by SRB assay; assay type: functional; in short: as §2
NCI-H322M = assay: Antiproliferative activity against human NCI-H322M cells by SRB assay; assay type: functional; in short: as §2
HOP-62 [10] = assay: Antiproliferative activity against human HOP62 cells by SRB assay; assay type: functional; in short: as §2

Molecule CC(/C=C/c1ccccc1)n1cc(/C=C/C(=O)NO)nn1 (configuration not stated) has an LC50 (NCI-H522) of 3.62 µM, an LC50 (LOX IMVI) of 4.12 µM and an LC50 (U-251 [1]) of 4.5 µM. The GI50 (SN12C) was 1.29 µM, the GI50 (MDA-MB-435 [2]) was 0.44 µM and the GI50 (U-251 [3]) was 0.777 µM. It also gave an LC50 (NCI-H23 [4]) of 6.61 µM, a GI50 (OVCAR-5) of 0.488 µM and a GI50 (MOLT-4) of 0.377 µM. The GI50 (OVCAR-8) was 0.232 µM, the GI50 (DU-145) was 0.803 µM and the LC50 (A498) was 4.83 µM. The GI50 (SK-MEL-28) was 0.819 µM, the LC50 (MDA-MB-435 [5]) was 30.8 µM and the LC50 (SK-MEL-2) was 37 µM. For the same molecule, the LC50 (HT-29) was 33.9 µM, the GI50 (786-0) was 1.64 µM and the LC50 (HOP-62 [6]) was 48.2 µM. The LC50 (BT-549) was over 100 µM, the GI50 (HOP-92) was 0.677 µM and the GI50 (NCI-H23 [7]) was 1.25 µM. For the same molecule, the GI50 (HCT-116) was 0.341 µM, the GI50 (SF-295) was 1.06 µM and the GI50 (K562 [8]) was 0.355 µM. The LC50 (MCF7) was over 100 µM, the IC50 (Histone deacetylase) was 0.062 µM and the GI50 (RXF 393) was 1.41 µM. It also gave an LC50 (K562 [9]) of over 100 µM, an LC50 (SF-268) of 12.2 µM and a GI50 (A549) of 1.47 µM. It also gave a GI50 (NCI-H322M) of 1.28 µM and a GI50 (HOP-62 [10]) of 1.34 µM.

From ChEMBL document CHEMBL1806473, “Structure-based optimization of click-based histone deacetylase inhibitors” (Eur J Med Chem, 2011)
